Assay results reported in ChEMBL document CHEMBL5523707, “Novel Inhibitory Site Revealed by XAP044 Mode of Action on the Metabotropic Glutamate 7 Receptor Venus Flytrap Domain” (J Med Chem, 2024).
Blank lines part the entries; values can stand above or below the molecule they belong to. Calls of active or inactive are those of the source. No cut-off for these calls is given here.

Columns and labels:
[1] = target: T1, Metabotropic glutamate receptor 7 (Rattus norvegicus, UniProt P35400); test: Inhibition of [3H] -LY341495 binding to rat mGlu7 expressed in CHO cell membrane incubated for 30 mins by liquid scintillation analysis
[2] = Agonist activity at rat mGlu7 Q258R/D262/R263 mutant
[3] = target: Metabotropic glutamate receptor 4 (Rattus norvegicus, UniProt P31423, K74A); test: Agonist activity against rat mGlu4 K74A mutant
[4] = target: Metabotropic glutamate receptor 4 (Rattus norvegicus, UniProt P31423, S160A); test: Agonist activity against rat mGlu4 S160A mutant
[5] = target: Metabotropic glutamate receptor 4 (Rattus norvegicus, UniProt P31423, S160D); test: Agonist activity against rat mGlu4 S160D mutant
[6] = Agonist activity at rat mGlu7 N74K/loop 4 region
[7] = target: Metabotropic glutamate receptor 7 (Rattus norvegicus, UniProt P35400, N74A); test: Agonist activity at rat mGlu7 N74A mutant
[8] = target: T1, Metabotropic glutamate receptor 7; test: Antagonist activity against LSP4-202-induced rat mGlu7 activation transfected in HEK293 cells co-transfected with chimeric Gqi9 assessed as decrease in LSP4-202 potency by measuring LSP4-202 pEC50 incubated for 24 hrs by IP-one HTRF assay; type: functional, cell-based
Method in brief: (§1)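 IP-One HTRF IP1 read-out in HEK293 transiently expressing rat mGlu7 plus chimeric Gqα9, 24 h after electroporation. LSP4-2022 concentration-response was tested with derivatives at 30 or 100 µM. Gives pEC50, pEC50/pEC50 control ratio, and max as % of LSP4-2022 maximal effect over basal. Triplicates, n independent experiments; paired t-test.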

[9] = target: Metabotropic glutamate receptor 7 (Rattus norvegicus, UniProt P35400, K60A/S160A); test: Agonist activity at rat mGlu7 K60A/S160A mutant
[10] = target: Metabotropic glutamate receptor 7 (Rattus norvegicus, UniProt P35400, K60A); test: Agonist activity at rat mGlu7 K60A mutant
[11] = target: Metabotropic glutamate receptor 7 (Rattus norvegicus, UniProt P35400, N74K); test: Agonist activity at rat mGlu7 N74K mutant
[12] = Agonist activity at rat mGlu7 S237A mutant
[13] = Agonist activity at rat mGlu7 K233A mutant
[14] = Agonist activity at rat mGlu7 loop beta10-alpha7 region
[15] = target: Metabotropic glutamate receptor 7 (Rattus norvegicus, UniProt P35400, S160A); test: Agonist activity at rat mGlu7 S160A mutant
[16] = Agonist activity at rat mGlu7 S229A mutant
[17] = Agonist activity at rat mGlu7 N288A mutant
[18] = target: Metabotropic glutamate receptor 4 (Rattus norvegicus, UniProt P31423, R258A); test: Agonist activity at rat mGlu4 R258A mutant
[19] = Agonist activity at rat mGlu7 K233S mutant
[20] = Agonist activity at rat mGlu4 loop beta-10-alpha7 region
[21] = Agonist activity at rat mGlu7 K233D mutant
[22] = target: Metabotropic glutamate receptor 4 (Rattus norvegicus, UniProt P31423, R60A); test: Agonist activity against rat mGlu4 R60A mutant
[23] = target: Metabotropic glutamate receptor 7 (Rattus norvegicus, UniProt P35400, Q258A); test: Agonist activity at rat mGlu7 Q258A mutant
[24] = Agonist activity at rat mGlu7 D314A mutant
[25] = Agonist activity at rat mGlu4 R258Q/D262/R263 mutant
[26] = target: Metabotropic glutamate receptor 4 (Rattus norvegicus, UniProt P31423); test: Agonist activity against wild type rat mGlu4; type: functional
[27] = target: T1, Metabotropic glutamate receptor 7; test: Agonist activity at wild type rat mGlu7; type: functional
Method in brief: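 HEK293 cells were transiently transfected by electroporation with rat mGlu7 plasmid plus chimeric Gqα9 to couple to phospholipase C. They were grown in DMEM with 10% FBS on polyornithine-coated wells at 150 000 cells/well.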

Rattus norvegicus [28] = organism: Rattus norvegicus; test: Ratio of pEC50 for antagonist activity against LSP4-202 induced wild type rat mGlu7 assessed as decrease in LSP4-202 potency by measuring LSP4-202 pEC50 at 1 uM to pEC50 for LSP4-202-induced wild type rat mGlu7
[29] = target: T1, Metabotropic glutamate receptor 7; test: Antagonist activity against rat mGlu7 activation transfected in HEK293 cells co-transfected with chimeric Gqi9 incubated for 24 hrs in presence of LSP4-2022 by IP-one HTRF assay; type: functional, cell-based; conditions: read-out: IC50
Method in brief: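 Inhibition curves were run with increasing inhibitor concentrations against IP1 production by 30 µM LSP4-2022. Rat mGlu7 was co-expressed with Gqα9 in HEK293 and assayed 24 h post-transfection with IP-One HTRF. IC50/pIC50 are means ± sem of independent experiments in triplicates. pIC50 compared to reference by unpaired t-test.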

[30] = Antagonist activity against LSP4-202-induced rat mGlu7 S229A mutant assessed as decrease in LSP4-202 potency by measuring LSP4-202 pEC50
Rattus norvegicus [31] = organism: Rattus norvegicus; test: Ratio of pEC50 for antagonist activity against LSP4-202-induced rat mGlu7 S237A mutant assessed as decrease in LSP4-202 potency to pEC50 for LSP4-202-induced rat mGlu7 S237A mutant; conditions: filed as antagonist
Rattus norvegicus [32] = organism: Rattus norvegicus; test: Ratio of pEC50 for antagonist activity against LSP4-202-induced rat mGlu7 S229A mutant assessed as decrease in LSP4-202 potency to pEC50 for LSP4-202-induced rat mGlu7 S229A mutant; conditions: filed as antagonist
[33] = Antagonist activity against LSP4-202-induced rat mGlu7 K233D mutant assessed as decrease in LSP4-202 potency by measuring LSP4-202 pEC50
Rattus norvegicus [34] = organism: Rattus norvegicus; test: Ratio of pEC50 for antagonist activity against LSP4-202 induced rat mGlu7 S229A mutant assessed as decrease in LSP4-202 potency by measuring LSP4-202 pEC50 at 100 uM to pEC50 for LSP4-202-induced rat mGlu7 S229A mutant
Rattus norvegicus [35] = organism: Rattus norvegicus; test: Ratio of pEC50 for antagonist activity against LSP4-202-induced wild type rat mGlu7 assessed as decrease in LSP4-202 potency to pEC50 for LSP4-202-induced wild type rat mGlu7; conditions: filed as antagonist
Rattus norvegicus [36] = organism: Rattus norvegicus; test: Ratio of pEC50 for antagonist activity at LSP4-202-induced rat mGlu7 K233D mutant assessed as decrease in LSP4-202 potency to pEC50 for LSP4-202-induced rat mGlu7 K233D mutant; conditions: filed as antagonist
Rattus norvegicus [37] = organism: Rattus norvegicus; test: Ratio of pEC50 for antagonist activity against LSP4-202 induced wild type rat mGlu7 assessed as decrease in LSP4-202 potency by measuring LSP4-202 pEC50 at 10 uM to pEC50 for LSP4-202-induced wild type rat mGlu7
Rattus norvegicus [38] = organism: Rattus norvegicus; test: Ratio of pEC50 for antagonist activity against LSP4-202 induced rat mGlu7 S229A mutant assessed as decrease in LSP4-202 potency by measuring LSP4-202 pEC50 at 30 uM to pEC50 for LSP4-202-induced rat mGlu7 S229A mutant
Rattus norvegicus [39] = organism: Rattus norvegicus; test: Ratio of pEC50 for antagonist activity against LSP4-202-induced rat mGlu7 activation transfected in HEK293 cells co-transfected with chimeric Gqi9 assessed as decrease in LSP4-202 potency to pEC50 for LSP4-202-induced rat mGlu7 activation transfected in HEK293 cells co-transfected with chimeric Gqi9; type: cell-based; method in brief: as §1
[40] = Antagonist activity against LSP4-202-induced rat mGlu7 […] mutant assessed as decrease in LSP4-202 potency by measuring LSP4-202 pEC50 at 30 uM
[41] = Antagonist activity against LSP4-202-induced rat mGlu7 […] mutant assessed as decrease in LSP4-202 potency by measuring LSP4-202 pEC50 at 10 uM
[42] = Antagonist activity against LSP4-202-induced rat mGlu7 S237A mutant assessed as decrease in LSP4-202 potency by measuring LSP4-202 pEC50
Rattus norvegicus [43] = organism: Rattus norvegicus; test: Ratio of pEC50 for antagonist activity against LSP4-202 induced wild type rat mGlu7 assessed as decrease in LSP4-202 potency by measuring LSP4-202 pEC50 at 3 uM to pEC50 for LSP4-202-induced wild type rat mGlu7
[44] = Antagonist activity at LSP4-202-induced rat mGlu7 K233S mutant assessed as decrease in LSP4-202 potency by measuring LSP4-202 pEC50
[45] = target: Metabotropic glutamate receptor 7 (Rattus norvegicus) (UniProt P35400); test: Non-competitive antagonist activity against rat mGlu7 receptor assessed as decrease in L-AP4 effect at 1 to 100 uM; conditions: filed as antagonist, dose 1-100 µM
[46] = target: Metabotropic glutamate receptor 7 (Rattus norvegicus) (UniProt P35400); test: Antagonist activity against LSP4-202-induced rat mGlu7 activation transfected in HEK293 cells co-transfected with chimeric Gqi9 assessed as decrease in LSP4-202 potency by measuring LSP4-202 maximum efficacy at 30 to 100 uM incubated for 24 hrs by IP-one HTRF assay relative to control; type: functional, cell-based; conditions: filed as antagonist, dose 30-100 µM; method in brief: as §1
Rattus norvegicus [47] = organism: Rattus norvegicus; test: Ratio of pEC50 for antagonist activity against LSP4-202-induced rat mGlu7 K233S mutant assessed as decrease in LSP4-202 potency to pEC50 for LSP4-202-induced rat mGlu7 K233S mutant; conditions: filed as antagonist
[48] = target: T1, Metabotropic glutamate receptor 7; test: Inhibition of [3H] -LY341495 binding to rat mGlu7 expressed in CHO cell membrane incubated for 30 mins in presence of LY341495 by liquid scintillation analysis; type: cell membranes
Rattus norvegicus [49] = organism: Rattus norvegicus; test: Ratio of pEC50 for antagonist activity against LSP4-202 induced wild type rat mGlu7 assessed as decrease in LSP4-202 potency by measuring LSP4-202 pEC50 at 30 uM to pEC50 for LSP4-202-induced wild type rat mGlu7
[50] = Antagonist activity against LSP4-202-induced rat mGlu7 K233A mutant assessed as decrease in LSP4-202 potency by measuring LSP4-202 pEC50
[51] = Antagonist activity against LSP4-202-induced rat mGlu7 […] mutant assessed as decrease in LSP4-202 potency by measuring LSP4-202 pEC50 at 100 uM
Rattus norvegicus [52] = organism: Rattus norvegicus; test: Ratio of pEC50 for antagonist activity against LSP4-202-induced rat mGlu7 K233A mutant assessed as decrease in LSP4-202 potency to pEC50 for LSP4-202-induced rat mGlu7 K233A mutant; conditions: filed as antagonist
Rattus norvegicus [53] = organism: Rattus norvegicus; test: Ratio of pEC50 for antagonist activity against LSP4-202 induced rat mGlu7 S229A mutant assessed as decrease in LSP4-202 potency by measuring LSP4-202 pEC50 at 10 uM to pEC50 for LSP4-202-induced rat mGlu7 S229A mutant

T1 sequence (P35400 whole entry): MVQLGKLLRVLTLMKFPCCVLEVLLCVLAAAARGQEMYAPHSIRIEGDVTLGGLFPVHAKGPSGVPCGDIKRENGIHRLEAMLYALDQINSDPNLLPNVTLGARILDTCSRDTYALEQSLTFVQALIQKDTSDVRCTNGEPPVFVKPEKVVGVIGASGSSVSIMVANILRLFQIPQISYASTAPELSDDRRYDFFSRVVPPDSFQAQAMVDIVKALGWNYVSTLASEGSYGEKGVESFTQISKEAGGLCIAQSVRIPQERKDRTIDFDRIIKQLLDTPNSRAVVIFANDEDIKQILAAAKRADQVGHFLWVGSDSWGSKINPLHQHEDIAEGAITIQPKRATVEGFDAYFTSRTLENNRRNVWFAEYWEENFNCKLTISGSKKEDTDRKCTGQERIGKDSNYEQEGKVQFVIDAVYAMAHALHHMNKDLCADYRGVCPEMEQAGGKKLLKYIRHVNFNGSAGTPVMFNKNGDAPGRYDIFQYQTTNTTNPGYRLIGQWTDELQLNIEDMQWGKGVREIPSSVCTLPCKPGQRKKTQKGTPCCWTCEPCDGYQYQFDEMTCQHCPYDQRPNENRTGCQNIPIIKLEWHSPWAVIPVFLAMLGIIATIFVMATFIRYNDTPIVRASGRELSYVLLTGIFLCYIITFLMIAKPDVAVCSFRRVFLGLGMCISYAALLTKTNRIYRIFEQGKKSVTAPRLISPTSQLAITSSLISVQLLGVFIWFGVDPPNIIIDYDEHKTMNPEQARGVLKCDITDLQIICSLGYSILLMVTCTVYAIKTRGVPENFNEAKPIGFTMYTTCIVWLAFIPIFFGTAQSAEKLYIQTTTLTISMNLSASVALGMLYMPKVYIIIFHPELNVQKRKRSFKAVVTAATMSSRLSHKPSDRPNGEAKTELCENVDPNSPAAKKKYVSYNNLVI
Metabotropic glutamate receptor 7 (Rattus norvegicus), sequence (P35400 whole entry): as above
Metabotropic glutamate receptor 4 (Rattus norvegicus, UniProt P31423, S160D), sequence (P31423 33-912 S160D limits assumed): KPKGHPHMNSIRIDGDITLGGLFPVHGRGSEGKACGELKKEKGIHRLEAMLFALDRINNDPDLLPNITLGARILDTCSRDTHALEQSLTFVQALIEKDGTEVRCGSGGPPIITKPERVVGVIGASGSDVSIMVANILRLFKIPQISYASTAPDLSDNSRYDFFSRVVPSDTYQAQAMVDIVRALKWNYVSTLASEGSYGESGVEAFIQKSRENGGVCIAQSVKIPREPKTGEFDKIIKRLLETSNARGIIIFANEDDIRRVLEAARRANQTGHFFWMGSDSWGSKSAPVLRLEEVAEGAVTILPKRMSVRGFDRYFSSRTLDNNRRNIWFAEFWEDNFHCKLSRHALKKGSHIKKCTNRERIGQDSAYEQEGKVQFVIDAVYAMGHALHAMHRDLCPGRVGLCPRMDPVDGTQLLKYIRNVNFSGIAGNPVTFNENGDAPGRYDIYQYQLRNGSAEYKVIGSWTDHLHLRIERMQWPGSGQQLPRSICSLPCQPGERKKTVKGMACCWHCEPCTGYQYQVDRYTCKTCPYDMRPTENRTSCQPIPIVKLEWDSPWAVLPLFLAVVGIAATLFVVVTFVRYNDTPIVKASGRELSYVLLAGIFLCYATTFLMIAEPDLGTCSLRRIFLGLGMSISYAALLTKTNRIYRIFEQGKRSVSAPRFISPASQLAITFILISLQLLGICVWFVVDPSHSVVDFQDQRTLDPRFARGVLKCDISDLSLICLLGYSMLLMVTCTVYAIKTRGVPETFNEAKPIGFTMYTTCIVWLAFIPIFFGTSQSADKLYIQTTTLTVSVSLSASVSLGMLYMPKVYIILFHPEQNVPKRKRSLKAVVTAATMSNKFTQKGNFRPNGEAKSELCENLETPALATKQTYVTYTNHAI
Metabotropic glutamate receptor 4 (Rattus norvegicus, UniProt P31423, K74A), sequence (P31423 33-912 K74A limits assumed): as the sequence (P31423 33-912 S160D limits assumed) above, with K42A, D128S counted along it
Metabotropic glutamate receptor 7 (Rattus norvegicus, UniProt P35400, N74A), sequence (P35400 35-915 N74A limits assumed): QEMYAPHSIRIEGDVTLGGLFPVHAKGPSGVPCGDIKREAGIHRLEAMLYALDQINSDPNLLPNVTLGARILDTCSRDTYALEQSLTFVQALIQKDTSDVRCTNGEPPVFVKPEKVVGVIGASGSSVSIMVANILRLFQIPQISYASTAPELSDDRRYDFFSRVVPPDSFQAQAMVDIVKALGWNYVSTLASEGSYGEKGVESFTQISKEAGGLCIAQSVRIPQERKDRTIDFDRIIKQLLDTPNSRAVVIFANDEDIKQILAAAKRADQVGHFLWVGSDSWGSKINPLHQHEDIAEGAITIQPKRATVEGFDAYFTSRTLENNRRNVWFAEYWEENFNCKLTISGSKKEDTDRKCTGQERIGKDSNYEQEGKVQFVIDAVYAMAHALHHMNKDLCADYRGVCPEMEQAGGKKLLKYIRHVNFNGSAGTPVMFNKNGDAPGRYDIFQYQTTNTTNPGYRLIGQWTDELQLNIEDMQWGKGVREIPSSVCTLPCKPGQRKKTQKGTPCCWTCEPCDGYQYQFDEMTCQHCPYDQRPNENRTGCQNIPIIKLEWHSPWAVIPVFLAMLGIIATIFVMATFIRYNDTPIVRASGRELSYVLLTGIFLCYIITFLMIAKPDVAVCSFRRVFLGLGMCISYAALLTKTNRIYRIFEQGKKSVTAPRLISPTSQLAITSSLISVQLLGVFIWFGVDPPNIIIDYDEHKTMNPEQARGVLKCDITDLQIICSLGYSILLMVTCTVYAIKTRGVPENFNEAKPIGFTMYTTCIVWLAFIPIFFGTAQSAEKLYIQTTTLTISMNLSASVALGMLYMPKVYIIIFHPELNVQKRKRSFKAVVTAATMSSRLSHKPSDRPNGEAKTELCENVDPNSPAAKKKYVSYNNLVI

SMILES: N[C@](CC1c2ccccc2Oc2ccccc21)(C(=O)O)[C@H]1C[C@@H]1C(=O)O
IC50 [1]: 0.19 µM

EC50 [2]: 13.9 µM
EC50 [3]: 0.024 µM
EC50 [4]: 26.2 µM
EC50 [5]: 18.5 µM
EC50 [6]: 2.56 µM
EC50 [7]: 32 µM
EC50 [8]: 19.5 µM
EC50 [9]: > 300 µM
EC50 [10]: 178 µM
EC50 [11]: 47 µM
EC50 [12]: 18.3 µM
pEC50 [12]: 4.74
EC50 [13]: 87.7 µM
pEC50 [13]: 4.06
EC50 [14]: 2.18 µM
EC50 [15]: > 300 µM
EC50 [16]: 14.5 µM
pEC50 [16]: 4.96
EC50 [17]: 49.3 µM
EC50 [18]: 4.91 µM
EC50 [19]: 40.9 µM
pEC50 [19]: 4.39
EC50 [20]: 3.68 µM
EC50 [21]: 155 µM
pEC50 [21]: 3.83
EC50 [22]: 9.07 µM
EC50 [23]: 18.2 µM
EC50 [24]: > 1000 µM
EC50 [25]: 7 µM
EC50 [26]: 0.833 µM
EC50 [27]: 21.2 µM
SMILES: N[C@@H](CCP(=O)(O)C(O)c1ccc(OCC(=O)O)cc1)C(=O)O (stereo partly specified)

Ratio (Rattus norvegicus [28]): 0.96
IC50 [29]: 4.33 µM
pEC50 [30]: 4.99
Ratio (Rattus norvegicus [31]): 0.78
Ratio (Rattus norvegicus [32]): 1.02
pEC50 [33]: 3.56
Ratio (Rattus norvegicus [34]): 1
Ratio (Rattus norvegicus [35]): 0.83
Ratio (Rattus norvegicus [36]): 0.93
Ratio (Rattus norvegicus [37]): 0.91
Ratio (Rattus norvegicus [38]): 0.9
EC50 [40]: 49.5 µM
pEC50 [40]: 4.32
EC50 [41]: 25 µM
pEC50 [41]: 4.6
pEC50 [42]: 3.7
Ratio (Rattus norvegicus [43]): 0.94
pEC50 [44]: 4.25
Activity [45]: Active
Emax [46]: 96.4%
Ratio (Rattus norvegicus [47]): 0.88
IC50 [48]: 0.08 µM
Ratio (Rattus norvegicus [49]): 0.83
pEC50 [50]: 3.58
EC50 [51]: 10.9 µM
pEC50 [51]: 4.99
Ratio (Rattus norvegicus [52]): 0.88
Ratio (Rattus norvegicus [53]): 0.96
SMILES: O=c1c(Oc2ccc(I)cc2)coc2cc(O)ccc12
Ratio (Rattus norvegicus [39]): 0.82
